Screening data deposited in PubChem BioAssay by Johns Hopkins Ion Channel Center.
KCNK3 inh – human KCNK3 channel inhibition, primary screen; O14649; CHO-KCNK3 thallium flux, FluxOR fluorescence; hits give low values; 340,000 compounds, 0.84% hits; B-score at 10 µM;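 active means B-score under library mean minus 4 SD, starting fluorescence ratio at most library mean plus 5 SD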;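 further: more negative B-score means stronger inhibition of thallium flux through KCNK3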
KCNQ1 inh – human KCNQ1 channel inhibition; P51787; CHO-K1 KCNQ1, FluxOR thallium flux fluorescence; hits give high values; B-score at 10 µM; 310,000 compounds, 1.3% hits;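 active means compounds whose thallium flux B-score, printed positive for inhibition, exceeds three library SD while starting fluorescence stays within three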;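 further: channel opened by potassium depolarization with thallium stimulus after 20 min compound exposure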
Target sequence (P51787 whole entry, looked up): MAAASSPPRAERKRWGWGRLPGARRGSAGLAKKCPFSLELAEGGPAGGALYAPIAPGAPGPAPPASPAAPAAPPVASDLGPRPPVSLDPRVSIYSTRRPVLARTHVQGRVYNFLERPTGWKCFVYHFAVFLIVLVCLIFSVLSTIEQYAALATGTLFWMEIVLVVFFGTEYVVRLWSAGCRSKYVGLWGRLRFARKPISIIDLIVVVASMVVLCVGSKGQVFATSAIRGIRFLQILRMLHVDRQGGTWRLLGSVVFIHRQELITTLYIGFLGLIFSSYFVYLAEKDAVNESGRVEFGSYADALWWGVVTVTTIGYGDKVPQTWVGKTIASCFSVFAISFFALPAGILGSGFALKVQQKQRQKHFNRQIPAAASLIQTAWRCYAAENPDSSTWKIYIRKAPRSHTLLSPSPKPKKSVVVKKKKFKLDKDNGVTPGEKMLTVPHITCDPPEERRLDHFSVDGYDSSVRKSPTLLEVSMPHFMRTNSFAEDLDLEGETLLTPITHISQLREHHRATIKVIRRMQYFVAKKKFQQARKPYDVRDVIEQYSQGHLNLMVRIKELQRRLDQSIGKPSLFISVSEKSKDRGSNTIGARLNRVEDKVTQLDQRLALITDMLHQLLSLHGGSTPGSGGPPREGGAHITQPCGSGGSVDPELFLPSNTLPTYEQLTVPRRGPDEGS
KCNK9 inh – inhibitors of human KCNK9 two-pore domain potassium channel; B-score at 10 µM; Q9NPC2; HEK293 KCNK9, FluxOR thallium flux fluorescence; hits give low values; 310,000 compounds, 1.2% hits;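 active means ratio B-score over 3 SD below the library mean, with starting fluorescence within 5 SD of its mean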;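 further: negative B-score means less thallium flux so channel inhibition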
KCNQ1 act – potentiators or activators of human KCNQ1 potassium channel | AID 2648 | 310,000 compounds, 0.35% hits | B-score at 10 µM | P51787 | CHO-K1 KCNQ1, thallium flux FluxOR fluorescence; hits give high values;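 active means fluorescence ratio B-score, a plate-corrected score, at least three library SD, with initial intensity B-score within 5 SD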
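System: Stable KCNQ1 CHO-K1 line | Incubation: 90 min dye loading and 20 min compound exposure, both at room temperature | Measure: Ratio B score | Medium: Assay buffer for compound exposure, DMSO matched across wells | Compound dosing: Single-concentration screen | Probe or stimulus: K+/Tl+ depolarizing stimulus | Measured by: Kinetic FluxOR fluorescence, 10 s baseline plus 110 s post-stimulus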
Kir21 inh – inhibitors of mouse Kir2.1 inward-rectifier potassium channel. P35561. HEK293-Kir2.1, FluxOR thallium flux fluorescence; hits give low values. B-score at 10 µM. 310,000 compounds, 0.85% hits. AID 1672;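 active means fluorescence ratio B-score at or below minus 3 SD of library scores, with starting-brightness B-score within 2 SD, cut at about -4.2 in these data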;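 further: channel flux triggered by added potassium and thallium sulfate stimulus; B-score of peak minus minimum fluorescence over baseline after thallium stimulus; more negative B-score means stronger Kir2.1 block with less thallium influx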
hERG protect – shields human hERG channel from block by proarrhythmic agents | Q12809 | CHO-hERG, FluxOR thallium flux, dofetilide IC70 present | activation (rescue from dofetilide block), less the hit threshold, % at 10 µM | 310,000 compounds, 0.51% hits;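 active means activation above the mean of controls blocked by dofetilide plus 5 SD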;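 further: thallium influx through hERG after potassium depolarization seen as dye fluorescence rise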
KCNQ1 block val – reconfirmed blocker of the human KCNQ1 potassium channel. 1,600 compounds, 93% hits. inhibition, % at 10 µM. KCNQ1 cell line, FluxOR thallium flux fluorescence. AID 588353. shares compounds with KCNQ1 inh;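 active means primary screen active, with duplicate mean exceeding buffer control mean plus 3 SD of buffer wells, cut at about 28% in these data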;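 further: 0% = buffer control ratio and 100% = XE991 inhibitor control ratio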
CHO KCNQ1 ctr – activity in parental CHO cells lacking KCNQ1; shares compounds with KCNQ1 inh; parental CHO-K1, FluxOR thallium flux fluorescence ratio; hits give low values; zero means no signal rise above baseline; fluorescence ratio (Tl flux) at 10 µM; 1,600 compounds, 21% hits; AID 588366;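 active means mean of duplicate thallium-flux fluorescence ratios in parental host cells more than 5 SD below the buffer control mean, cut at about 0.38 in these data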;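 further: ratio is peak minus minimum fluorescence divided by baseline fluorescence; actives read low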
KCNQ1 APC inh – human KCNQ1 inhibition validated by electrophysiology; shares compounds with KCNQ1 inh; KCNQ1-CHO cells, automated patch clamp current; calls only at 10 µM; 490 compounds, 20% hits;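 active means KCNQ1 current drop exceeding 3 SD of negative control wells, seen in both duplicate runs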;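 further: steady state current during a 2 s step from -80 to +40 mV; negative values mean current inhibition and positive values mean potentiation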
KCNQ2 spec – KCNQ1 inhibitor that also blocks rat KCNQ2 channel; inhibition, % at 10 µM; KCNQ2 cells, FluxOR thallium flux fluorescence; 1,600 compounds, 71% hits; shares compounds with KCNQ1 inh;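 active means mean percent inhibition of the KCNQ2 thallium signal more than 5 SD above the buffer-only control wells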;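 further: KCNQ2 expressed in CHO cells; 0% = buffer control wells and 100% = XE-991 inhibitor control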
KCNQ1-KCNE1 inh – KCNQ1 inhibitor that also blocks human KCNQ1/KCNE1 channel. KCNQ1/KCNE1 cells, FluxOR thallium flux fluorescence. 1,600 compounds, 77% hits. inhibition, % at 10 µM. shares compounds with KCNQ1 inh. AID 652147;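 active means mean percent inhibition of duplicate wells above the buffer-only control mean plus 3 SD of those controls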;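 further: 0% = buffer only wells and 100% = XE-991 inhibitor control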
An asterisk follows results filed as active; i = inactive; / = not tested or not shown; + = active, no number. Compounds with a hit are over-represented: about 3.7% of the library has one in this group of screens.

SMILES | KCNK3 inh | KCNQ1 inh | KCNK9 inh | KCNQ1 act | Kir21 inh | hERG protect | KCNQ1 block val | CHO KCNQ1 ctr | KCNQ2 spec | KCNQ1-KCNE1 inh | others
N#Cc1c(C(F)(F)F)cc(=O)n2c1[nH]c1ccccc12 | i | 6* | i | i | -0.7 | -12 | 38* | 0.53 | 107%* | i
Cc1ccc(-c2[nH]c(-c3ccc(C(=O)O)cc3)nc2-c2ccccc2)cc1 | i | i | i | i | -2.8 | -12 | / | / | / | /
CN(C)c1ccc(/C=N/NC(=O)CN2CCCCC2)cc1Br | i | i | i | i | -1.9 | -7 | / | / | / | /
Cn1nccc1C(=O)NC1CCCc2c1cnn2-c1ccc(C(C)(C)C)cc1 (centres undefined) | i | 9* | i | i | 1.1 | -14 | 94* | 0.52 | 93%* | 43%* | KCNQ1 APC inh=i
CSCCC(NC(=O)c1ccco1)C(=O)NCC(c1ccccc1)N(C)C (centres undefined) | i | / | / | / | / | / | / | / | / | /
C=CCNc1ncnc2c1[nH]c1ccc(Cl)cc12 | i | 7* | i | i | -0.5 | -9 | 84* | 0.52 | i | i
Cc1nn(C(C)C(=O)NCc2ccco2)c(=O)c2nn(-c3ccccc3)c(C)c12 (centres undefined) | i | i | i | i | 0.37 | -8 | / | / | / | /
O=C(NC1CCCCC1)C(c1cccnc1)N(C(=O)c1ccc(Cl)nc1)C1CCCCC1 (centres undefined) | i | 22* | i | i | 1.1 | -15 | 0 | 0.5 | i | i
S=C(NCCc1ccccc1)NCc1cccc(Cl)c1 | i | 9* | i | i | -2.2 | -5 | 62* | 0.51 | 104%* | 46%*
O=C(Nc1ccc(OC(F)F)c(Cl)c1)Nc1ccc2c(c1)OCO2 | i | 7* | i | i | -1.6 | -3 | 84* | 0.45 | i | i
O=[N+]([O-])/C(C(Cl)=C(Cl)Cl)=C(\Sc1ccccc1)N1CCCCC1 | i | i | i | i | 1.4 | -14 | / | / | / | /
O=C(NC(=S)N1CCN(c2ccc(Cl)cc2[N+](=O)[O-])CC1)c1ccco1 | i | i | i | i | -0.05 | -3 | / | / | / | /
COc1ccc(CC2(CO)CCN(CC3=Cc4cc(Cl)ccc4OC3)CC2)cc1 | i | 9* | i | i | 1 | -25 | 113* | 0.5 | 102%* | i | KCNQ1 APC inh=i
Cc1onc(-c2ccccc2)c1C(=O)Nc1nc(-c2ccc(F)c(F)c2)cs1 | i | 7* | i | i | 1.1 | -8 | 104* | 0.52 | 109%* | 120%* | KCNQ1 APC inh=i
CCCn1nc(C(=O)NNC(=O)c2ccc(C)c(C)c2)c2ccccc2c1=O | i | / | / | / | / | / | / | / | / | /
COC(=O)/C=C1\NCCNC1=O | i | i | i | i | 0 | -4 | / | / | / | /
Cc1ccc(N(CCCCN2C(=O)c3ccccc3C2=O)C(=O)c2ccc(Cl)s2)cc1 | i | 9* | i | i | -1.3 | -12 | 78* | 0.49 | 71%* | 34%*
CC(=O)C1=C(C)OC(N)=C(C#N)C1c1cccc2ccccc12 (centres undefined) | i | i | i | i | 0.39 | -14 | / | / | / | /
CC(=O)NCCn1c(C)cc2ccccc21 | i | i | i | i | 0.21 | -8 | / | / | / | /
COc1cccc(CC(NC(C)=O)C(=O)NC2CCN(S(=O)(=O)c3ccc(NC(C)=O)cc3)CC2)c1OC (centres undefined) | i | i | i | i | -1.7 | -7 | / | / | / | /
O=C(COc1ccccc1)NC(NC(=S)Nc1ccccc1O)C(Cl)(Cl)Cl (centres undefined) | i | 9* | i | i | 1.9 | -16 | 78* | 0.48 | 92%* | 53%*
O=C(Nc1nc(-c2ccccc2)c(C(=O)c2ccccc2)s1)c1ccc(S(=O)(=O)N2CCCC2)cc1 | i | 8* | i | i | -0.69 | -9 | 78* | 0.49 | 63%* | 96%*
CC(Oc1cccc(Cl)c1)C(=O)Nc1cc(S(=O)(=O)N2CCCCC2)ccc1N1CCOCC1 (centres undefined) | i | 9* | i | i | 2.1 | -13 | 69* | 0.39 | 94%* | 95%*
CCCCc1nc2ccccc2c(C(=O)O)c1C | i | i | i | i | 0.81 | -11 | / | / | / | /
NC(=O)c1cc2ccc(O)cc2oc1=NCc1ccccc1 | i | 31* | i | i | -23 | -60 | + | 0.048* | i | i
SMILES | KCNK3 inh | KCNQ1 inh | KCNK9 inh | KCNQ1 act | Kir21 inh | hERG protect | KCNQ1 block val | CHO KCNQ1 ctr | KCNQ2 spec | KCNQ1-KCNE1 inh | others
c1csc(-c2nnc(NC3CCCCC3)c3ccccc23)c1 | i | 10* | i | i | 0.67 | -19 | 52* | 0.55 | 69%* | 51%*
CCCSc1nnc(NC(=O)Nc2ccc(F)cc2)s1 | i | 8* | i | i | -1.4 | -7 | 50* | 0.5 | 60%* | 37%*
CCN(CC)S(=O)(=O)c1ccc(NC=C(C#N)C#N)cc1 | i | i | i | i | -0.76 | -13 | / | / | / | /
COc1c(S(=O)(=O)N2CCN(C)CC2)ccc(Cl)c1Cl | i | 7* | i | i | 0.18 | 0 | 0 | 0.49 | i | 56%*
CC1CCc2c(sc(NC(=O)c3ccco3)c2C(=O)O)C1 (centres undefined) | i | i | i | i | 0.07 | -5 | / | / | / | /
CC1(C)Cc2c(C#N)c(SCCOc3ccccc3)nc(N3CCOCC3)c2CO1 | -9.4* | 7* | i | i | 0.02 | -21 | 84* | 0.45 | 65%* | 164%*
CC(=O)N(CCCCl)C(C#N)c1ccccc1 (centres undefined) | i | i | i | i | -1.6 | -5 | / | / | / | /
O=C(COc1coc(CN2CCc3ccccc3C2)cc1=O)Nc1cccc(Cl)c1 | i | i | i | i | -3.2 | -4 | / | / | / | /
O=C(CSc1nc2ccccc2c(=O)n1Cc1ccco1)NCc1ccccc1 | i | i | i | i | 0.61 | -9 | / | / | / | /
